Experimental data reported in ChEMBL document CHEMBL1122831, “Synthesis and structure-activity relationships of novel arylfluoroquinolone antibacterial agents” (1985).
≈ marks a conversion by molar mass, not a printed value.

Experiments:
Type in all cases: functional
Klebsiella aerogenes = assay: Minimum inhibition concentration in vitro determined against Enterobacteri aerogenes ATCC 13048
How it was run: (§1)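 Agar dilution on brain-heart infusion (BHI) agar with twofold dilutions from a 2000 µg/mL stock, giving final test concentrations of 200-0.005 µg/mL. Organisms were grown overnight in BHI broth at 36 °C, and about 10⁴ organisms were inoculated per plate. Plates were incubated 18 h at 36 °C. MIC was the lowest concentration with no visible growth.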

Staphylococcus aureus [1] = assay: Minimum inhibition concentration in vitro determined against Staphylococcus aureus ATCC 6538P; how it was run: as §1
Klebsiella pneumoniae = assay: Minimum inhibition concentration in vitro determined against Klebsiella pneumoniae 8045; how it was run: as §1
Acinetobacter = assay: Minimum inhibition concentration in vitro determined against Acinetobacter sp CMX669; how it was run: as §1
Staphylococcus aureus [2] = assay: Minimum inhibition concentration in vitro determined against Staphylococcus aureus CMX 686B; how it was run: as §1
Pseudomonas aeruginosa [3] = assay: Minimum inhibition concentration in vitro determined against Pseudomona aeruginosa 5007; how it was run: as §1
Escherichia coli = assay: Minimum inhibition concentration in vitro determined against Escherichia coli juhl; conditions: Escherichia coli; read-out: MIC; how it was run: as §1
Pseudomonas aeruginosa [4] = assay: Minimum inhibition concentration in vitro determined against Pseudomona aeruginosa K799/WT; how it was run: as §1
[5] = tested on: Staphylococcus epidermidis; assay: Minimum inhibition concentration in vitro determined against Staphylococcus epidermidis 3519; how it was run: as §1
Enterococcus faecium = assay: Minimum inhibition concentration in vitro determined against Streptococcus faecium ATCC 8043; how it was run: as §1
Streptococcus pyogenes = assay: Minimum inhibition concentration in vitro determined against Streptococcus pyogenes 930; how it was run: as §1

Row | Structure (SMILES) | MIC (Klebsiella aerogenes) [µg/mL] | MIC (Staphylococcus aureus [1]) [µg/mL] | MIC (Klebsiella pneumoniae) [µg/mL] | MIC (Acinetobacter) [µg/mL] | MIC (Staphylococcus aureus [2]) [µg/mL] | MIC (Pseudomonas aeruginosa [3]) [µg/mL] | MIC (Escherichia coli) [µg/mL] | MIC (Pseudomonas aeruginosa [4]) [µg/mL] | MIC [5] [µg/mL] | MIC (Enterococcus faecium) [µg/mL] | MIC (Streptococcus pyogenes) [µg/mL]
1 | O=C(O)c1cn(-c2ccc(F)cc2)c2cc(N3CCCCC3)c(F)cc2c1=O | 3.1 (≈ 8.06 µM) | 0.2 (≈ 0.52 µM) | 1.56 (≈ 4.06 µM) | 1.56 (≈ 4.06 µM) | 0.2 (≈ 0.52 µM) | 6.2 (≈ 16.1 µM) | 1.56 (≈ 4.06 µM) | 6.2 (≈ 16.1 µM) | 0.39 (≈ 1.01 µM) | 3.1 (≈ 8.06 µM) | 1.56 (≈ 4.06 µM)
2 | O=C(O)c1cn(-c2ccccc2)c2cc(N3CCNCC3)c(F)cc2c1=O | 0.39 (≈ 1.06 µM) | 0.39 (≈ 1.06 µM) |  | 0.78 (≈ 2.12 µM) | 0.39 (≈ 1.06 µM) | 0.78 (≈ 2.12 µM) | 0.2 (≈ 0.544 µM) | 1.56 (≈ 4.25 µM) | 1.56 (≈ 4.25 µM) | 12.5 (≈ 34 µM) | 1.56 (≈ 4.25 µM)
3 | CNC1CCN(c2cc3c(cc2F)c(=O)c(C(=O)O)cn3-c2ccc(F)cc2)C1 (stereo not drawn) | 3.1 (≈ 7.76 µM) | 3.1 (≈ 7.76 µM) | 0.78 (≈ 1.95 µM) | 6.2 (≈ 15.5 µM) | 3.1 (≈ 7.76 µM) | 50 (≈ 125 µM) | 3.1 (≈ 7.76 µM) | 50 (≈ 125 µM) | 6.2 (≈ 15.5 µM) | 25 (≈ 62.6 µM) | 12.5 (≈ 31.3 µM)
4 | O=C(O)c1cn(-c2ccc(F)cc2)c2cc(N3CCCC3)c(F)cc2c1=O | 0.78 (≈ 2.11 µM) | 0.1 (≈ 0.27 µM) | 0.39 (≈ 1.05 µM) | 0.78 (≈ 2.11 µM) | 0.1 (≈ 0.27 µM) | 1.56 (≈ 4.21 µM) | 0.78 (≈ 2.11 µM) | 1.56 (≈ 4.21 µM) | 0.2 (≈ 0.54 µM) | 0.78 (≈ 2.11 µM) | 0.78 (≈ 2.11 µM)
5 | CN(C)C1CCN(c2cc3c(cc2F)c(=O)c(C(=O)O)cn3-c2ccc(F)cc2)CC1 | 0.78 (≈ 1.82 µM) | 0.39 (≈ 0.912 µM) | 0.39 (≈ 0.912 µM) | 0.78 (≈ 1.82 µM) | 0.39 (≈ 0.912 µM) | 3.1 (≈ 7.25 µM) | 0.39 (≈ 0.912 µM) | 3.1 (≈ 7.25 µM) | 0.78 (≈ 1.82 µM) | 3.1 (≈ 7.25 µM) | 1.56 (≈ 3.65 µM)
6 | NC1CCN(c2cc3c(cc2F)c(=O)c(C(=O)O)cn3-c2ccc(F)cc2)C1 (stereo not drawn) | 0.05 (≈ 0.13 µM) | 0.05 (≈ 0.13 µM) | 0.02 (≈ 0.0519 µM) | 0.2 (≈ 0.519 µM) | 0.05 (≈ 0.13 µM) | 0.2 (≈ 0.519 µM) | 0.02 (≈ 0.0519 µM) | 0.2 (≈ 0.519 µM) | 0.05 (≈ 0.13 µM) | 0.78 (≈ 2.02 µM) | 0.1 (≈ 0.259 µM)
7 | CN(C)C1CCN(c2cc3c(cc2F)c(=O)c(C(=O)O)cn3-c2ccc(F)cc2)C1 (stereo not drawn) | 0.78 (≈ 1.89 µM) | 0.39 (≈ 0.943 µM) | 0.2 (≈ 0.484 µM) | 0.78 (≈ 1.89 µM) | 0.39 (≈ 0.943 µM) | 25 (≈ 60.5 µM) | 0.39 (≈ 0.943 µM) | 12.5 (≈ 30.2 µM) | 0.39 (≈ 0.943 µM) | 25 (≈ 60.5 µM) | 3.1 (≈ 7.5 µM)
8 | Cc1cccc(C)c1-n1cc(C(=O)O)c(=O)c2cc(F)c(N3CCN(C)CC3)cc21 | > 100 | > 100 | > 100 | > 100 | > 100 | > 100 | > 100 | > 100 | > 100 | > 100 | > 100
9 | CC(=O)N1CCN(c2cc3c(cc2F)c(=O)c(C(=O)O)cn3-c2ccc(F)cc2)CC1 | 3.1 (≈ 7.25 µM) | 0.2 (≈ 0.468 µM) | 1.56 (≈ 3.65 µM) | 12.5 (≈ 29.2 µM) | 0.2 (≈ 0.468 µM) | 12.5 (≈ 29.2 µM) | 1.56 (≈ 3.65 µM) | 12.5 (≈ 29.2 µM) | 0.78 (≈ 1.82 µM) | 3.1 (≈ 7.25 µM) | 1.56 (≈ 3.65 µM)
10 | CCCCN1CCN(c2cc3c(cc2F)c(=O)c(C(=O)O)cn3-c2ccc(F)cc2)CC1 | 1.56 (≈ 3.53 µM) | 0.78 (≈ 1.77 µM) | 0.39 (≈ 0.883 µM) | 3.1 (≈ 7.02 µM) | 0.78 (≈ 1.77 µM) | 12.5 (≈ 28.3 µM) | 1.56 (≈ 3.53 µM) | 12.5 (≈ 28.3 µM) | 1.56 (≈ 3.53 µM) | 12.5 (≈ 28.3 µM) | 6.2 (≈ 14 µM)
11 | O=C1CN(c2cc3c(cc2F)c(=O)c(C(=O)O)cn3-c2ccc(F)cc2)CCN1 | 1.56 (≈ 3.91 µM) | 0.2 (≈ 0.501 µM) | 0.39 (≈ 0.977 µM) | 12.5 (≈ 31.3 µM) | 0.39 (≈ 0.977 µM) | 6.2 (≈ 15.5 µM) | 0.39 (≈ 0.977 µM) | 3.1 (≈ 7.76 µM) | 0.78 (≈ 1.95 µM) | 1.56 (≈ 3.91 µM) | 0.78 (≈ 1.95 µM)
12 | O=C(O)c1cn(-c2ccc(F)cc2)c2cc(N3CCSCC3)c(F)cc2c1=O | 0.78 (≈ 1.94 µM) | 0.05 (≈ 0.124 µM) | 0.39 (≈ 0.969 µM) | 0.78 (≈ 1.94 µM) | 0.05 (≈ 0.124 µM) | 3.1 (≈ 7.7 µM) | 0.78 (≈ 1.94 µM) | 3.1 (≈ 7.7 µM) | 0.1 (≈ 0.248 µM) | 0.78 (≈ 1.94 µM) | 0.78 (≈ 1.94 µM)
13 | CN1CCN(c2cc3c(cc2F)c(=O)c(C(=O)O)cn3-c2ccc(F)cc2)CC1=O | 0.39 (≈ 0.943 µM) | 0.1 (≈ 0.242 µM) | 0.2 (≈ 0.484 µM) | 0.39 (≈ 0.943 µM) | 0.2 (≈ 0.484 µM) | 1.56 (≈ 3.77 µM) | 0.39 (≈ 0.943 µM) | 0.78 (≈ 1.89 µM) | 0.2 (≈ 0.484 µM) | 0.78 (≈ 1.89 µM) | 0.39 (≈ 0.943 µM)
14 | CCC(=O)N1CCN(c2cc3c(cc2F)c(=O)c(C(=O)O)cn3-c2ccc(F)cc2)CC1 | 3.1 (≈ 7.02 µM) | 0.2 (≈ 0.453 µM) | 0.78 (≈ 1.77 µM) | 6.2 (≈ 14 µM) | 0.2 (≈ 0.453 µM) | 12.5 (≈ 28.3 µM) | 1.56 (≈ 3.53 µM) | 12.5 (≈ 28.3 µM) | 0.78 (≈ 1.77 µM) | 6.2 (≈ 14 µM) | 1.56 (≈ 3.53 µM)
